Source: ChEMBL document CHEMBL1649231, “In vitro activities of panduratin A against clinical Staphylococcus strains” (2009)
Converted amounts (≈) assume the structure as drawn.

Experiments:
Format in all cases: functional
[1] = system: Staphylococcus epidermidis; assay: Bactericidal activity against methicillin-susceptible coagulase-negative Staphylococcus epidermidis after 24 hrs by plate counting method
Outline: (§1)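 Clinical staphylococcal isolates from patient body fluids, blood, genital secretions, pus or sputum; species by conventional methods or Vitek. Twofold dilutions in Mueller-Hinton broth, inoculum 5 × 10^5 CFU/ml, 37°C aerobic 24 h (CLSI M7-A6 microdilution). About 100 μl from each well without visible growth spread on MHA; 37°C 24 h. MBC = lowest concentration giving no growth on agar.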

[2] = system: Staphylococcus simulans; assay: Bactericidal activity against methicillin-resistant coagulase-negative Staphylococcus simulans after 24 hrs by plate counting method; outline: as §1
[3] = system: Mammaliicoccus sciuri; assay: Antimicrobial activity against methicillin-susceptible coagulase-negative Staphylococcus sciuri after 24 hrs by broth microdilution method
Outline: (§2)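 Clinical isolates came from blood, body fluids, genital secretions, pus or sputum, identified conventionally or by Vitek. MICs were run by CLSI M7-A6 broth microdilution in Mueller-Hinton broth with 5 × 10^5 CFU/ml inoculum. Agents were twofold serially diluted, starting from 10% DMSO. Drug-free and uninoculated controls were included. Plates were incubated aerobically at 37°C for 24 h; MIC is the lowest concentration giving no visible growth.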

[4] = system: Staphylococcus aureus; assay: Antimicrobial activity against methicillin-susceptible Staphylococcus aureus after 24 hrs by broth microdilution method; outline: as §2
[5] = system: Staphylococcus epidermidis; assay: Bactericidal activity against methicillin-resistant coagulase-negative Staphylococcus epidermidis after 24 hrs by plate counting method
[6] = system: Porphyromonas gingivalis; assay: Bactericidal activity against Porphyromonas gingivalis
[7] = system: Staphylococcus haemolyticus; assay: Antimicrobial activity against methicillin-susceptible coagulase-negative Staphylococcus haemolyticus after 24 hrs by broth microdilution method; outline: as §2
[8] = system: Streptococcus mutans; assay: Antimicrobial activity against Streptococcus mutans
[9] = system: Mammaliicoccus sciuri; assay: Antimicrobial activity against methicillin-resistant coagulase-negative Staphylococcus sciuri after 24 hrs by broth microdilution method; outline: as §2
[10] = system: Cutibacterium acnes; assay: Bactericidal activity against Propionibacterium acnes
[11] = system: Staphylococcus simulans; assay: Bactericidal activity against methicillin-susceptible coagulase-negative Staphylococcus simulans after 24 hrs by plate counting method; outline: as §1
[12] = system: Staphylococcus aureus; assay: Bactericidal activity against methicillin-susceptible Staphylococcus aureus after 24 hrs by plate counting method; outline: as §1
[13] = system: Staphylococcus haemolyticus; assay: Antimicrobial activity against methicillin-resistant coagulase-negative Staphylococcus haemolyticus after 24 hrs by broth microdilution method; outline: as §2
[14] = system: Mammaliicoccus sciuri; assay: Bactericidal activity against methicillin-susceptible coagulase-negative Staphylococcus sciuri after 24 hrs by plate counting method; outline: as §1
[15] = system: Staphylococcus haemolyticus; assay: Bactericidal activity against methicillin-susceptible coagulase-negative Staphylococcus haemolyticus after 24 hrs by plate counting method; outline: as §1
[16] = system: Staphylococcus haemolyticus; assay: Bactericidal activity against methicillin-resistant coagulase-negative Staphylococcus haemolyticus after 24 hrs by plate counting method
[17] = system: Hoylesella loescheii; assay: Bactericidal activity against Prevotella loescheii
[18] = system: Staphylococcus aureus; assay: Antimicrobial activity against methicillin-resistant Staphylococcus aureus after 24 hrs by broth microdilution method; outline: as §2
[19] = system: Cutibacterium acnes; assay: Antimicrobial activity against Propionibacterium acnes
[20] = system: Staphylococcus hominis; assay: Antimicrobial activity against methicillin-resistant coagulase-negative Staphylococcus hominis after 24 hrs by broth microdilution method; outline: as §2
[21] = system: Staphylococcus hominis; assay: Bactericidal activity against methicillin-susceptible coagulase-negative Staphylococcus hominis after 24 hrs by plate counting method; outline: as §1
[22] = system: Staphylococcus hominis; assay: Bactericidal activity against methicillin-resistant coagulase-negative Staphylococcus hominis after 24 hrs by plate counting method
[23] = system: Staphylococcus epidermidis; assay: Antimicrobial activity against methicillin-susceptible coagulase-negative Staphylococcus epidermidis after 24 hrs by broth microdilution method; outline: as §2
[24] = system: Prevotella intermedia; assay: Antimicrobial activity against Prevotella intermedia
[25] = system: Staphylococcus simulans; assay: Antimicrobial activity against methicillin-susceptible coagulase-negative Staphylococcus simulans after 24 hrs by broth microdilution method; outline: as §2
[26] = system: Staphylococcus epidermidis; assay: Antimicrobial activity against methicillin-resistant coagulase-negative Staphylococcus epidermidis after 24 hrs by broth microdilution method; outline: as §2
[27] = system: Hoylesella loescheii; assay: Antimicrobial activity against Prevotella loescheii
[28] = system: Staphylococcus hominis; assay: Antimicrobial activity against methicillin-susceptible coagulase-negative Staphylococcus hominis after 24 hrs by broth microdilution method; outline: as §2
[29] = system: Mammaliicoccus sciuri; assay: Bactericidal activity against methicillin-resistant coagulase-negative Staphylococcus sciuri after 24 hrs by plate counting method; outline: as §1
[30] = system: Streptococcus mutans; assay: Bactericidal activity against Streptococcus mutans
[31] = system: Prevotella intermedia; assay: Bactericidal activity against Prevotella intermedia
[32] = system: Porphyromonas gingivalis; assay: Antimicrobial activity against Porphyromonas gingivalis
[33] = system: Staphylococcus simulans; assay: Antimicrobial activity against methicillin-resistant coagulase-negative Staphylococcus simulans after 24 hrs by broth microdilution method; outline: as §2
[34] = system: Staphylococcus aureus; assay: Bactericidal activity against methicillin-resistant Staphylococcus aureus after 24 hrs by plate counting method; settings: Staphylococcus aureus, 24 h
[35] = Staphylococcus epidermidis, 24 h
[36] = Staphylococcus haemolyticus, 24 h

## COc1cc(O)c(C(=O)[C@@H]2[C@H](CC=C(C)C)C(C)=CC[C@H]2c2ccccc2)c(O)c1 [PANDURATIN A]
[1]
  MBC50: 1 µg/mL (≈ 2.46 µM)
  MBC90: 4 µg/mL (≈ 9.84 µM)
[1]; [35]
  MBC: 0.125 µg/mL (≈ 0.307 µM)
[2]
  MBC50: 2 µg/mL (≈ 4.92 µM)
[2]; Staphylococcus simulans, 24 h
  MBC: 1 µg/mL (≈ 2.46 µM)
[3]
  MIC50: 0.5 µg/mL (≈ 1.23 µM)
  MIC90: 1 µg/mL (≈ 2.46 µM)
[4]
  MIC: 0.5 µg/mL (≈ 1.23 µM)
  MIC50: 0.5 µg/mL (≈ 1.23 µM)
  MIC90: 1 µg/mL (≈ 2.46 µM)
[5]
  MBC50: 2 µg/mL (≈ 4.92 µM)
[5]; [35]
  MBC: 1 µg/mL (≈ 2.46 µM)
[6]
  MBC: 8 µg/mL (≈ 19.7 µM)
[7]
  MIC50: 0.5 µg/mL (≈ 1.23 µM)
  MIC90: 1 µg/mL (≈ 2.46 µM)
[8]
  MIC: 4 µg/mL (≈ 9.84 µM)
[9]
  MIC50: 0.25 µg/mL (≈ 0.615 µM)
  MIC90: 1 µg/mL (≈ 2.46 µM)
[10]
  MBC: 4 µg/mL (≈ 9.84 µM)
[11]
  MBC50: 1 µg/mL (≈ 2.46 µM)
  MBC90: 4 µg/mL (≈ 9.84 µM)
[11]; Staphylococcus simulans, 24 h
  MBC: 0.125 µg/mL (≈ 0.307 µM)
[12]
  MBC50: 2 µg/mL (≈ 4.92 µM)
  MBC90: 4 µg/mL (≈ 9.84 µM)
[12]; Staphylococcus aureus, 24 h
  MBC: 1 µg/mL (≈ 2.46 µM)
[13]
  MIC50: 0.25 µg/mL (≈ 0.615 µM)
  MIC90: 1 µg/mL (≈ 2.46 µM)
[14]
  MBC50: 1 µg/mL (≈ 2.46 µM)
  MBC90: 4 µg/mL (≈ 9.84 µM)
[14]; Mammaliicoccus sciuri, 24 h
  MBC: 0.125 µg/mL (≈ 0.307 µM)
[15]
  MBC50: 1 µg/mL (≈ 2.46 µM)
  MBC90: 4 µg/mL (≈ 9.84 µM)
[15]; [36]
  MBC: 0.125 µg/mL (≈ 0.307 µM)
[16]
  MBC50: 2 µg/mL (≈ 4.92 µM)
[16]; [36]
  MBC: 1 µg/mL (≈ 2.46 µM)
[17]
  MBC: 8 µg/mL (≈ 19.7 µM)
[18]
  MIC: 0.5 µg/mL (≈ 1.23 µM)
  MIC50: 0.5 µg/mL (≈ 1.23 µM)
  MIC90: 1 µg/mL (≈ 2.46 µM)
[19]
  MIC: 2 µg/mL (≈ 4.92 µM)
[20]
  MIC50: 0.25 µg/mL (≈ 0.615 µM)
  MIC90: 1 µg/mL (≈ 2.46 µM)
[21]
  MBC50: 1 µg/mL (≈ 2.46 µM)
  MBC90: 4 µg/mL (≈ 9.84 µM)
[21]; Staphylococcus hominis, 24 h
  MBC: 0.125 µg/mL (≈ 0.307 µM)
[22]
  MBC50: 2 µg/mL (≈ 4.92 µM)
[22]; Staphylococcus hominis, 24 h
  MBC: 1 µg/mL (≈ 2.46 µM)
[23]
  MIC50: 0.5 µg/mL (≈ 1.23 µM)
  MIC90: 1 µg/mL (≈ 2.46 µM)
[24]
  MIC: 2 µg/mL (≈ 4.92 µM)
[25]
  MIC50: 0.5 µg/mL (≈ 1.23 µM)
  MIC90: 1 µg/mL (≈ 2.46 µM)
[26]
  MIC50: 0.25 µg/mL (≈ 0.615 µM)
  MIC90: 1 µg/mL (≈ 2.46 µM)
[27]
  MIC: 4 µg/mL (≈ 9.84 µM)
[28]
  MIC50: 0.5 µg/mL (≈ 1.23 µM)
  MIC90: 1 µg/mL (≈ 2.46 µM)
[29]
  MBC50: 2 µg/mL (≈ 4.92 µM)
[29]; Mammaliicoccus sciuri, 24 h
  MBC: 1 µg/mL (≈ 2.46 µM)
[30]
  MBC: 8 µg/mL (≈ 19.7 µM)
[31]
  MBC: 4 µg/mL (≈ 9.84 µM)
[32]
  MIC: 4 µg/mL (≈ 9.84 µM)
[33]
  MIC50: 0.25 µg/mL (≈ 0.615 µM)
  MIC90: 1 µg/mL (≈ 2.46 µM)
[34]
  MBC: 2 µg/mL (≈ 4.92 µM)
